Measured values as given in ChEMBL document CHEMBL4266033, “Neolymphostin A Is a Covalent Phosphoinositide 3-Kinase (PI3K)/Mammalian Target of Rapamycin (mTOR) Dual Inhibitor That Employs an Unusual Electrophilic Vinylogous Ester” (J Med Chem, 2018).
Calls of active or inactive are those of the source. No cut-off for these calls is given here.

Legend:
[1] = molecular target: T1, Phosphatidylinositol 4,5-bisphosphate 3-kinase catalytic subunit alpha isoform (Homo sapiens, UniProt P42336); assay: Binding affinity to human PI3Kalpha after 1 hr by KINOMEscan assay
T1 sequence (P42336 whole entry, canonical isoform): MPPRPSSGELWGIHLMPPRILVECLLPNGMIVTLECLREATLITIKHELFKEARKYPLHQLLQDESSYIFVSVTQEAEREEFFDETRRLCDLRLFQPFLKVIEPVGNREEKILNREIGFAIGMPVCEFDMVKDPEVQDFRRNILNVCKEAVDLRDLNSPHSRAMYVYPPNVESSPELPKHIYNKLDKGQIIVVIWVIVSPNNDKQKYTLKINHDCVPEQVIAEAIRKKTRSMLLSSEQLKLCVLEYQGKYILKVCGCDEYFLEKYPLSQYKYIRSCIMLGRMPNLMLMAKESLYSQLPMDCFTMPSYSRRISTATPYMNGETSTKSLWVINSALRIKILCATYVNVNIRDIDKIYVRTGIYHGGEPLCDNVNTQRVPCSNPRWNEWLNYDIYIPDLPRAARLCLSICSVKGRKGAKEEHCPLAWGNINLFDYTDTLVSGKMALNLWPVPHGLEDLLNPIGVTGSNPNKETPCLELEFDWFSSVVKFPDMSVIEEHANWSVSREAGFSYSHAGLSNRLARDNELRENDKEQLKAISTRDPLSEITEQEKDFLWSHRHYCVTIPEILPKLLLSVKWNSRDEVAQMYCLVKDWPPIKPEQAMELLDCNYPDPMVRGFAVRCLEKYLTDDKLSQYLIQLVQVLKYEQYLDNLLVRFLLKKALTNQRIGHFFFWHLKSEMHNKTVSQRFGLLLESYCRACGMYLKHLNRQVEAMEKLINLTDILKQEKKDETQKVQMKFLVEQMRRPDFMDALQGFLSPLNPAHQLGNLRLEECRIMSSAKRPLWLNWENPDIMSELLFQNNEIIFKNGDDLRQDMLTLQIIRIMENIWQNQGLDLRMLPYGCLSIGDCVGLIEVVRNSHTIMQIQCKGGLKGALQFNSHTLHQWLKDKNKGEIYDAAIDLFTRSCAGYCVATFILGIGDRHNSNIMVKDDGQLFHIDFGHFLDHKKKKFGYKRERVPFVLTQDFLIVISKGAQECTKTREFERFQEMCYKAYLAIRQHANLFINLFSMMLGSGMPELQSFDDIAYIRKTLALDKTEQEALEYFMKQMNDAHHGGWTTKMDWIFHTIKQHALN

[2] = molecular target: T2, Phosphatidylinositol 4,5-bisphosphate 3-kinase catalytic subunit delta isoform (Homo sapiens, UniProt O00329); assay: Binding affinity to human PI3Kdelta after 1 hr by KINOMEscan assay
T2 sequence (O00329 whole entry): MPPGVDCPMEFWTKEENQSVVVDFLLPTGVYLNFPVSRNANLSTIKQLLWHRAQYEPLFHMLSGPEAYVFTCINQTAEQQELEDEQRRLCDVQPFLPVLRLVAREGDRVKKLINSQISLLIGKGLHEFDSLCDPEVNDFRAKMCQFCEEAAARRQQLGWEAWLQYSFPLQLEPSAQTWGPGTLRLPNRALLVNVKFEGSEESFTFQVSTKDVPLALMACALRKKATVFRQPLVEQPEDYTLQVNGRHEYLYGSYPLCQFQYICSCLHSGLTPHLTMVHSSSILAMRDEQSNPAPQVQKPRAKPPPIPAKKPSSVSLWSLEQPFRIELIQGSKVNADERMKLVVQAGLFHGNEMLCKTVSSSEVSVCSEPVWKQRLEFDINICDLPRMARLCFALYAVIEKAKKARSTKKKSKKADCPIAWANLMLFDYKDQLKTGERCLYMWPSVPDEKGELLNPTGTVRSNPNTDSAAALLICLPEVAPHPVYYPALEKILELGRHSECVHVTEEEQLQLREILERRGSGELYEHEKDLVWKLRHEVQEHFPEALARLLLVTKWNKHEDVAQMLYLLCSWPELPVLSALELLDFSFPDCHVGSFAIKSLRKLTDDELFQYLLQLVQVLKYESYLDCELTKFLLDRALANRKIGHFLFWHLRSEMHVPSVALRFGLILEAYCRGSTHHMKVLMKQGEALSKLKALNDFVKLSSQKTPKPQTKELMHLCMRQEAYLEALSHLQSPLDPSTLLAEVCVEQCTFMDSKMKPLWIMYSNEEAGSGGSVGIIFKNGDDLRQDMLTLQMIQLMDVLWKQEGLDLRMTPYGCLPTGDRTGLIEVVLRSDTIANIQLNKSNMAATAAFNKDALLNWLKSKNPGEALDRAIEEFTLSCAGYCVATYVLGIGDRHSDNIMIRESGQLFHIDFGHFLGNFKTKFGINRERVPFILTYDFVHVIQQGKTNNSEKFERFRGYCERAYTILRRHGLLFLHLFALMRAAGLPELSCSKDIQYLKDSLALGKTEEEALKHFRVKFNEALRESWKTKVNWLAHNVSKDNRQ

[3] = molecular target: Serine/threonine-protein kinase mTOR (Homo sapiens, UniProt P42345); assay: Binding affinity to human mTOR after 1 hr by KINOMEscan assay
[4] = molecular target: Mitogen-activated protein kinase 10 (Homo sapiens) (UniProt P53779); assay: Binding affinity to human JNK3 at 1 uM after 1 hr by KINOMEscan assay
Chain of Mitogen-activated protein kinase 10 (Homo sapiens) (P53779 whole entry): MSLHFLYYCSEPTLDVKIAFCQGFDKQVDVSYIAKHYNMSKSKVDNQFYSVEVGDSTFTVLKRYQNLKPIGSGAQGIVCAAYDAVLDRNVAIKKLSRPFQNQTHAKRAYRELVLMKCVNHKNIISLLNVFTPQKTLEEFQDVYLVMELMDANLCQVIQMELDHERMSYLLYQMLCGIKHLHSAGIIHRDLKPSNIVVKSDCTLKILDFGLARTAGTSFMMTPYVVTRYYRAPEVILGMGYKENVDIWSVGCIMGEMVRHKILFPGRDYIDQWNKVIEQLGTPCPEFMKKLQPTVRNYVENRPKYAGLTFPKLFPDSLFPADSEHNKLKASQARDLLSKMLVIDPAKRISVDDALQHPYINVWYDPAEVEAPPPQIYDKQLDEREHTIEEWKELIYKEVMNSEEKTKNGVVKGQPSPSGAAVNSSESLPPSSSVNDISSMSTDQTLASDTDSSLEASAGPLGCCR

[5] = Inhibition of PI3K in human HeLa cells assessed as reduction in EGF-stimulated AKT phosphorylation at S473 preincubated for 10 mins followed by EGF stimulation measured after 5 mins by Western blot analysis; type: cell-based
Procedure, shortened: (§1)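 HeLa cells were serum-starved overnight, pretreated with compound for 10 min, then stimulated with 10 ng mL-1 EGF for 5 min. Lysis was in boiling SDS sample buffer, with protein quantified at 660 nm. Equal protein was resolved by SDS-PAGE and Western blotted for pEGFR Tyr1068, pAKT Ser473/Thr308, and pERK1/2 Thr202/Tyr204 with total proteins and GAPDH, detected by ECL.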

[6] = Inhibition of PI3K in human HeLa cells assessed as reduction in EGF-stimulated AKT phosphorylation at T308 preincubated for 10 mins followed by EGF stimulation measured after 5 mins by Western blot analysis; type: cell-based; procedure, shortened: as §1
[7] = molecular target: Epidermal growth factor receptor (Homo sapiens) (UniProt P00533); assay: Inhibition of EGFR in human HeLa cells assessed as reduction in EGF-stimulated ERK1/2 phosphorylation at T202/Y204 at 0.3 to 100 nM preincubated for 10 mins followed by EGF stimulation measured after 5 mins by Western blot analysis; type: cell-based; procedure, shortened: as §1
Chain of Epidermal growth factor receptor (Homo sapiens) (P00533 whole entry, canonical isoform): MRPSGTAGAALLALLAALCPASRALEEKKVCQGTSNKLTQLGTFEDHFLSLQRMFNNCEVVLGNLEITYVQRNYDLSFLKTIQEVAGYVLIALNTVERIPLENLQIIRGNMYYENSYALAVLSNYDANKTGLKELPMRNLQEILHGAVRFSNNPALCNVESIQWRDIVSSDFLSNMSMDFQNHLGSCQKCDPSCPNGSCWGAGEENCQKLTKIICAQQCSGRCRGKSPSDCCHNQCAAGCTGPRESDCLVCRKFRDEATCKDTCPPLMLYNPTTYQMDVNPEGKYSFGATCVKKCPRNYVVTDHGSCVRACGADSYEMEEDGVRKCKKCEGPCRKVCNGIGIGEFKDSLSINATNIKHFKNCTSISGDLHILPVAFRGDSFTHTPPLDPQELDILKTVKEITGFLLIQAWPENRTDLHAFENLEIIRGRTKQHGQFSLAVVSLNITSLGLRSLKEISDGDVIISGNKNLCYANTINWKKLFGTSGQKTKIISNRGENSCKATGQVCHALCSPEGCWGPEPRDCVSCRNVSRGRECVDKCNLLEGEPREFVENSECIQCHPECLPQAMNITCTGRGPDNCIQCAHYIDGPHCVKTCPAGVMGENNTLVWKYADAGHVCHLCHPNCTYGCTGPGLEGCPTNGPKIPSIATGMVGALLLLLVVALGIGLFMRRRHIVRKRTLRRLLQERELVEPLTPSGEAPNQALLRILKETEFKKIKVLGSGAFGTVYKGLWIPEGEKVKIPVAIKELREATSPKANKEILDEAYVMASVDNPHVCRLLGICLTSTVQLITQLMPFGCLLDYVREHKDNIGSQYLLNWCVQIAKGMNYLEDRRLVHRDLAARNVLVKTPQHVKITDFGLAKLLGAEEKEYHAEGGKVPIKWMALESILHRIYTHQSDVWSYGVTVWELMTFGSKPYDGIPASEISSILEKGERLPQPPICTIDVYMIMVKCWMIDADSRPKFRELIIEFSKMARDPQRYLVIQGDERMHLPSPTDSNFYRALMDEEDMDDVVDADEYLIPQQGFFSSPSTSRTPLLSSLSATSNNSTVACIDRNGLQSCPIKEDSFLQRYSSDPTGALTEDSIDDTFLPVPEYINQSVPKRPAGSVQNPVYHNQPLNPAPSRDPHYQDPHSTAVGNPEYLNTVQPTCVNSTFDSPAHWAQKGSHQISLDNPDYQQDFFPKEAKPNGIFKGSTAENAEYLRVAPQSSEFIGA

[8] = molecular target: Epidermal growth factor receptor (Homo sapiens) (UniProt P00533); assay: Inhibition of EGFR in human HeLa cells assessed as reduction in EGF-stimulated EGFR phosphorylation at 0.3 to 100 nM preincubated for 10 mins followed by EGF stimulation measured after 5 mins by Western blot analysis; type: cell-based; procedure, shortened: as §1
[9] = molecular target: T1, Phosphatidylinositol 4,5-bisphosphate 3-kinase catalytic subunit alpha isoform; assay: Binding affinity to human PI3Kalpha equilibrate for 1 hr by scan-kinetic platform assay
Procedure, shortened: (§2)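 scanKINETIC format on PI3Kα and PI3Kγ. […] Arm C: equilibrated 1 h. Arm B: equilibrated 1 h, diluted 30-fold, then re-equilibrated. Arm D: diluted immediately, then equilibrated. Kd compared with and without the dilution step to judge reversibility.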

[10] = molecular target: T1, Phosphatidylinositol 4,5-bisphosphate 3-kinase catalytic subunit alpha isoform; assay: Binding affinity to human PI3Kalpha diluted 30 fold and equilibrate for 6 hrs by scan-kinetic platform assay; procedure, shortened: as §2
[11] = molecular target: T3, Phosphatidylinositol 4,5-bisphosphate 3-kinase catalytic subunit gamma isoform (Homo sapiens, UniProt P48736); assay: Binding affinity to human PI3Kgamma equilibrate for 6 hrs by scan-kinetic platform assay; procedure, shortened: as §2
T3 sequence (P48736 whole entry, canonical isoform): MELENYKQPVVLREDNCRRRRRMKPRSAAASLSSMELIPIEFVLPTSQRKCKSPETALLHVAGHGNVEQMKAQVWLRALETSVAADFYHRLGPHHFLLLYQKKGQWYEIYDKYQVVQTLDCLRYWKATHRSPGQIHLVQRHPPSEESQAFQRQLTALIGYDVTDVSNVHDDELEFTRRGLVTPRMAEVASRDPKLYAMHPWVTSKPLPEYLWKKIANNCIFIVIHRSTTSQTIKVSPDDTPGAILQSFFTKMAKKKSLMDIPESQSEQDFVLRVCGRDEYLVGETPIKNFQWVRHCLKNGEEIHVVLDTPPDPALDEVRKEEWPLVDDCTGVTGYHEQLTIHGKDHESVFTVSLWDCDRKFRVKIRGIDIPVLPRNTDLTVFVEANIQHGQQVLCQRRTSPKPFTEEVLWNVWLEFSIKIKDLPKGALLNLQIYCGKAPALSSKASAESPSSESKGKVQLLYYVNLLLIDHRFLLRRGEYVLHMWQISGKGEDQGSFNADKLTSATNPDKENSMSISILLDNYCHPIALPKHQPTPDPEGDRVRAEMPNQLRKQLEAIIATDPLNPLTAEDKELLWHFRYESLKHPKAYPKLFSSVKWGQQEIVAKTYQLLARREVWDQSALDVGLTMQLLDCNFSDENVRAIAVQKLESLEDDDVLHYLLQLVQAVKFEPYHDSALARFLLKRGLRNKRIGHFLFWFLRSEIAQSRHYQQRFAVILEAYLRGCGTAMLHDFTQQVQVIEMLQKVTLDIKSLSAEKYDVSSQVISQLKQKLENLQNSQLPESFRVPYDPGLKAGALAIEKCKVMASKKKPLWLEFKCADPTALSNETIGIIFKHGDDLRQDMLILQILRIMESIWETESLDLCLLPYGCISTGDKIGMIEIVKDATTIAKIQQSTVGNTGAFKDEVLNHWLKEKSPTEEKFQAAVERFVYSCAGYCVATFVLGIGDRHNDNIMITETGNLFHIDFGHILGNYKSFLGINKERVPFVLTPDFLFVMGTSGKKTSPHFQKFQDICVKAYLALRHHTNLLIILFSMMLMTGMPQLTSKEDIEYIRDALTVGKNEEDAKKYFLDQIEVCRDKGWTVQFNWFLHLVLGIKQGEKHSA

[12] = molecular target: T3, Phosphatidylinositol 4,5-bisphosphate 3-kinase catalytic subunit gamma isoform; assay: Binding affinity to human PI3Kgamma equilibrate for 1 hr followed by 30 fold dilution and re-equilibrate for 5 hrs by scan-kinetic platform assay; procedure, shortened: as §2
[13] = molecular target: T3, Phosphatidylinositol 4,5-bisphosphate 3-kinase catalytic subunit gamma isoform; assay: Binding affinity to human PI3Kgamma diluted 30 fold and equilibrate for 6 hrs by scan-kinetic platform assay; procedure, shortened: as §2

SMILES: CO/C=C/C(=O)c1cc2c3c(c(N)cc(NC(=O)C(C)C)c3n1)N=C2
- Kd [1]: 0.88 nM
- Kd [2]: 4.9 nM
- Kd [3]: 10 nM
- Activity [4]: Active
- IC50 [5]: 3 nM
- IC50 [6]: 3 nM
- inhibition [7]: inactive
- inhibition [8]: inactive
- Kd [9]: 0.65 to 0.68 nM
- Kd [10]: 18 to 20 nM
- Kd [11]: 1.9 to 2 nM
- Kd [12]: 4.4 to 7.3 nM
- Kd [13]: 80 to 100 nM
